In ChEMBL document CHEMBL2086252, “Syntheses and evaluation of anticonvulsant activity of novel branched alkyl carbamates” (J Med Chem, 2012):
Active and inactive are the calls of the source. The calls are words filed in the database; no cut-off is given here.

Experiments:
Mus musculus [1] = test: Anticonvulsant activity in albino CF1 mouse assessed as protection against maximal electroshock-induced seizures at 100 mg/kg, ip after 0.5 hrs; assay type: functional, organism-based; design: dose 100 mg/kg
Method in brief: (§1)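 Mice dosed ip at 30, 100 or 300 mg/kg, then tested 0.5 h and 4 h after administration in the MES or scMet test. Protection was recorded as animals protected over animals tested. Neurotoxicity was recorded as motor impairment or sedation, as animals affected over animals tested.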

Rattus norvegicus [2] = test: Neurotoxicity in Sprague-Dawley albino rat assessed as minimal motor impairment at 100 mg/kg, po by rotarod test; assay type: toxicity, organism-based; design: dose 100 mg/kg, route oral; conditions: in vivo
Method in brief: (§2)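 Rats dosed orally. Anti-MES protection was scored as animals protected over animals tested at each time after dosing. Neurotoxicity was scored as motor impairment or sedation, as animals affected over animals tested.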

Rattus norvegicus [3] = test: Anticonvulsant activity in Sprague-Dawley albino rat assessed as protection against maximal electroshock-induced seizures at 100 mg/kg, po after 4 hrs; assay type: functional, organism-based; design: dose 100 mg/kg; method in brief: as §2
Rattus norvegicus [4] = test: Anticonvulsant activity in Sprague-Dawley albino rat assessed as protection against maximal electroshock-induced seizures at 30 mg/kg, po after 15 mins; assay type: functional, organism-based; design: dose 30 mg/kg; method in brief: as §2
[5] = Neurotoxicity in po dosed Sprague-Dawley albino rat assessed as minimal motor impairment by rotarod test; assay type: toxicity, organism-based; conditions: in vivo
Method in brief: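 Rats dosed orally; 4 rats per time point after dosing. Neurotoxicity was scored as motor impairment or sedation and reported as number of animals affected over number tested.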

Rattus norvegicus [6] = test: Neurotoxicity in Sprague-Dawley albino rat assessed as minimal motor impairment at 30 mg/kg, po by rotarod test; assay type: toxicity, organism-based; design: dose 30 mg/kg, route oral; conditions: in vivo; method in brief: as §2
Rattus norvegicus [7] = test: Neurotoxicity in pilocarpine-induced status epilepticus Sprague-Dawley albino rat model assessed as minimal motor impairment at 300 mg/kg, ip after 0.5 hrs by rotarod test; assay type: toxicity, organism-based; design: dose 300 mg/kg, route intraperitoneal; conditions: in vivo
Method in brief: (§3)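 Rat pilocarpine status epilepticus model: test carbamate given at 0 or 30 min after the first observed Racine stage 3 motor seizure, which marks SE onset. Neurotoxicity was scored within the same model.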

Mus musculus [8] = test: Neurotoxicity in albino CF1 mouse assessed as minimal motor impairment at 30 mg/kg, ip after 4 hrs by rotarod test; assay type: toxicity, organism-based; design: dose 30 mg/kg, route intraperitoneal; conditions: in vivo; method in brief: as §1
Rattus norvegicus [9] = test: Protective index, ratio of TD50 for po dosed Sprague-Dawley albino rat by rotarod test to ED50 for po dosed Sprague-Dawley albino rat by maximal electroshock seizures test; assay type: functional
Method in brief: (§4)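 Protective index calculated as TD50/ED50, with TD50 and ED50 taken from the same species and dosing route.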

Rattus norvegicus [10] = test: Neurotoxicity in pilocarpine-induced status epilepticus Sprague-Dawley albino rat model assessed as minimal motor impairment at 300 mg/kg, ip after 0.25 hr by rotarod test; assay type: toxicity, organism-based; design: dose 300 mg/kg, route intraperitoneal; conditions: in vivo; method in brief: as §3
Rattus norvegicus [11] = test: Neurotoxicity in pilocarpine-induced status epilepticus Sprague-Dawley albino rat model assessed as minimal motor impairment at 100 mg/kg, ip after 4 hrs by rotarod test; assay type: toxicity, organism-based; design: dose 100 mg/kg, route intraperitoneal; conditions: in vivo
Mus musculus [12] = test: Anticonvulsant activity in albino CF1 mouse assessed as protection against subcutaneous metrazol-induced seizures at 30 mg/kg, ip after 0.5 hrs; assay type: functional, organism-based; design: dose 30 mg/kg; method in brief: as §1
Mus musculus [13] = test: Anticonvulsant activity in albino CF1 mouse assessed as protection against subcutaneous metrazol-induced seizures at 100 mg/kg, ip after 0.5 hrs; assay type: functional, organism-based; design: dose 100 mg/kg; method in brief: as §1
Rattus norvegicus [14] = test: Neurotoxicity in pilocarpine-induced status epilepticus Sprague-Dawley albino rat model assessed as minimal motor impairment at 100 mg/kg, ip after 1 hr by rotarod test; assay type: toxicity, organism-based; design: dose 100 mg/kg, route intraperitoneal; conditions: in vivo
Mus musculus [15] = test: Anticonvulsant activity in albino CF1 mouse assessed as protection against subcutaneous metrazol-induced seizures at 30 mg/kg, ip after 4 hrs; assay type: functional, organism-based; design: dose 30 mg/kg; method in brief: as §1
Rattus norvegicus [16] = test: Anticonvulsant activity in po dosed Sprague-Dawley albino rat assessed as protection against maximal electroshock-induced seizures; assay type: functional
Method in brief: (§5)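 Quantitative testing: rats dosed orally or ip in MES and scMet tests, and mice dosed ip, including the 6 Hz (32 mA) psychomotor seizure test. ED50 and TD50 were reported in mg/kg with ranges in parentheses. Protective index was calculated as TD50/ED50.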

Mus musculus [17] = test: Neurotoxicity in albino CF1 mouse assessed as minimal motor impairment at 30 mg/kg, ip after 0.5 hrs by rotarod test; assay type: toxicity, organism-based; design: dose 30 mg/kg, route intraperitoneal; conditions: in vivo; method in brief: as §1
Mus musculus [18] = test: Neurotoxicity in albino CF1 mouse assessed as minimal motor impairment at 300 mg/kg, ip after 0.5 hrs by rotarod test; assay type: toxicity, organism-based; design: dose 300 mg/kg, route intraperitoneal; conditions: in vivo; method in brief: as §1
Rattus norvegicus [19] = test: Anticonvulsant activity in Sprague-Dawley albino rat assessed as protection against maximal electroshock-induced seizures at 30 mg/kg, po after 1 hr; assay type: functional, organism-based; design: dose 30 mg/kg; method in brief: as §2
Mus musculus [20] = test: Anticonvulsant activity in albino CF1 mouse assessed as protection against subcutaneous metrazol-induced seizures at 300 mg/kg, ip after 0.5 hrs; assay type: functional, organism-based; design: dose 300 mg/kg; method in brief: as §1
Mus musculus [21] = test: Anticonvulsant activity in albino CF1 mouse assessed as protection against subcutaneous metrazol-induced seizures at 300 mg/kg, ip after 4 hrs; assay type: functional, organism-based; design: dose 300 mg/kg; method in brief: as §1
Rattus norvegicus [22] = test: Neurotoxicity in pilocarpine-induced status epilepticus Sprague-Dawley albino rat model assessed as minimal motor impairment at 100 mg/kg, ip after 0.5 hrs by rotarod test; assay type: toxicity, organism-based; design: dose 100 mg/kg, route intraperitoneal; conditions: in vivo
Rattus norvegicus [23] = test: Neurotoxicity in pilocarpine-induced status epilepticus Sprague-Dawley albino rat model assessed as minimal motor impairment at 300 mg/kg, ip after 1 hr by rotarod test; assay type: toxicity, organism-based; design: dose 300 mg/kg, route intraperitoneal; conditions: in vivo; method in brief: as §3
Mus musculus [24] = test: Anticonvulsant activity in albino CF1 mouse assessed as protection against maximal electroshock-induced seizures at 30 mg/kg, ip after 4 hrs; assay type: functional, organism-based; design: dose 30 mg/kg; method in brief: as §1
Mus musculus [25] = test: Anticonvulsant activity in albino CF1 mouse assessed as protection against maximal electroshock-induced seizures at 100 mg/kg, ip after 4 hrs; assay type: functional, organism-based; design: dose 100 mg/kg; method in brief: as §1
Mus musculus [26] = test: Neurotoxicity in albino CF1 mouse assessed as minimal motor impairment at 100 mg/kg, ip after 4 hrs by rotarod test; assay type: toxicity, organism-based; design: dose 100 mg/kg, route intraperitoneal; conditions: in vivo; method in brief: as §1
Mus musculus [27] = test: Anticonvulsant activity in albino CF1 mouse assessed as protection against maximal electroshock-induced seizures at 300 mg/kg, ip after 4 hrs; assay type: functional, organism-based; design: dose 300 mg/kg; method in brief: as §1
Mus musculus [28] = test: Anticonvulsant activity in albino CF1 mouse assessed as protection against maximal electroshock-induced seizures at 300 mg/kg, ip after 0.5 hrs; assay type: functional, organism-based; design: dose 300 mg/kg; method in brief: as §1
Mus musculus [29] = test: Anticonvulsant activity in albino CF1 mouse assessed as protection against maximal electroshock-induced seizures at 30 mg/kg, ip after 0.5 hrs; assay type: functional, organism-based; design: dose 30 mg/kg; method in brief: as §1
Rattus norvegicus [30] = test: Anticonvulsant activity in Sprague-Dawley albino rat assessed as protection against maximal electroshock-induced seizures at 30 mg/kg, po after 30 mins; assay type: functional, organism-based; design: dose 30 mg/kg; method in brief: as §2
Rattus norvegicus [31] = test: Neurotoxicity in pilocarpine-induced status epilepticus Sprague-Dawley albino rat model assessed as minimal motor impairment at 300 mg/kg, ip after 4 hrs by rotarod test; assay type: toxicity, organism-based; design: dose 300 mg/kg, route intraperitoneal; conditions: in vivo; method in brief: as §3
Mus musculus [32] = test: Anticonvulsant activity in albino CF1 mouse assessed as protection against subcutaneous metrazol-induced seizures at 100 mg/kg, ip after 4 hrs; assay type: functional, organism-based; design: dose 100 mg/kg; method in brief: as §1
Rattus norvegicus [33] = test: Neurotoxicity in pilocarpine-induced status epilepticus Sprague-Dawley albino rat model assessed as minimal motor impairment at 300 mg/kg, ip after 2 hrs by rotarod test; assay type: toxicity, organism-based; design: dose 300 mg/kg, route intraperitoneal; conditions: in vivo; method in brief: as §3
Rattus norvegicus [34] = test: Neurotoxicity in pilocarpine-induced status epilepticus Sprague-Dawley albino rat model assessed as minimal motor impairment at 100 mg/kg, ip after 2 hrs by rotarod test; assay type: toxicity, organism-based; design: dose 100 mg/kg, route intraperitoneal; conditions: in vivo
Mus musculus [35] = test: Neurotoxicity in albino CF1 mouse assessed as minimal motor impairment at 300 mg/kg, ip after 4 hrs by rotarod test; assay type: toxicity, organism-based; design: dose 300 mg/kg, route intraperitoneal; conditions: in vivo; method in brief: as §1
Rattus norvegicus [36] = test: Anticonvulsant activity in Sprague-Dawley albino rat assessed as protection against maximal electroshock-induced seizures at 100 mg/kg, po after 30 mins; assay type: functional, organism-based; design: dose 100 mg/kg; method in brief: as §2
Rattus norvegicus [37] = test: Protective index, ratio of TD50 for po dosed Sprague-Dawley albino rat by rotarod test to ED50 for po dosed Sprague-Dawley albino rat by subcutaneous metrazol seizures test; assay type: functional; method in brief: as §4
Rattus norvegicus [38] = test: Anticonvulsant activity in po dosed Sprague-Dawley albino rat assessed as protection against subcutaneous metrazol-induced seizures; assay type: functional; method in brief: as §5
Rattus norvegicus [39] = test: Anticonvulsant activity in Sprague-Dawley albino rat assessed as protection against maximal electroshock-induced seizures at 30 mg/kg, po after 4 hrs; assay type: functional, organism-based; design: dose 30 mg/kg; method in brief: as §2
Rattus norvegicus [40] = test: Anticonvulsant activity in Sprague-Dawley albino rat assessed as protection against maximal electroshock-induced seizures at 30 mg/kg, po after 2 hrs; assay type: functional, organism-based; design: dose 30 mg/kg; method in brief: as §2

CCCC(CCC)COC(N)=O
Activity (Mus musculus [1]): Active
Activity (Rattus norvegicus [2]): Non-toxic
Activity (Rattus norvegicus [3]): inactive
Activity (Rattus norvegicus [4]): inactive
TD50 [5]: > 500 mg/kg
Activity (Rattus norvegicus [6]): Non-toxic
Activity (Rattus norvegicus [7]): Toxic
Activity (Mus musculus [8]): Non-toxic
Ratio TD50/ED50 (Rattus norvegicus [9]): >14
Activity (Rattus norvegicus [10]): Toxic
Activity (Rattus norvegicus [11]): Non-toxic
Activity (Mus musculus [12]): inactive
Activity (Mus musculus [13]): inactive
Activity (Rattus norvegicus [14]): Non-toxic
Activity (Mus musculus [15]): inactive
ED50 (Rattus norvegicus [16]): 35 mg/kg
Activity (Mus musculus [17]): Non-toxic
Activity (Mus musculus [18]): Toxic
Activity (Rattus norvegicus [19]): inactive
Activity (Mus musculus [20]): Active
Activity (Mus musculus [21]): Active
Activity (Rattus norvegicus [22]): Non-toxic
Activity (Rattus norvegicus [23]): Toxic
Activity (Mus musculus [24]): inactive
Activity (Mus musculus [25]): inactive
Activity (Mus musculus [26]): Non-toxic
Activity (Mus musculus [27]): Active
Activity (Mus musculus [28]): Active
Activity (Mus musculus [29]): inactive
Activity (Rattus norvegicus [30]): inactive
Activity (Rattus norvegicus [31]): Toxic
Activity (Mus musculus [32]): inactive
Activity (Rattus norvegicus [33]): Toxic
Activity (Rattus norvegicus [34]): Non-toxic
Activity (Mus musculus [35]): Toxic
Activity (Rattus norvegicus [36]): Active
Ratio TD50/ED50 (Rattus norvegicus [37]): >4
ED50 (Rattus norvegicus [38]): > 125 mg/kg
Activity (Rattus norvegicus [39]): inactive
Activity (Rattus norvegicus [40]): inactive
